Calls of active or inactive are those of the source.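 The calls were made as follows: active = calcium signal cut by more than 3 SD below the full-agonist control yet still positive, in both repeats and the earlier primary screen; inactive = the rest.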

Chain of Short transient receptor potential channel 4 (Mus musculus) (Q9QUQ5 whole entry, looked up): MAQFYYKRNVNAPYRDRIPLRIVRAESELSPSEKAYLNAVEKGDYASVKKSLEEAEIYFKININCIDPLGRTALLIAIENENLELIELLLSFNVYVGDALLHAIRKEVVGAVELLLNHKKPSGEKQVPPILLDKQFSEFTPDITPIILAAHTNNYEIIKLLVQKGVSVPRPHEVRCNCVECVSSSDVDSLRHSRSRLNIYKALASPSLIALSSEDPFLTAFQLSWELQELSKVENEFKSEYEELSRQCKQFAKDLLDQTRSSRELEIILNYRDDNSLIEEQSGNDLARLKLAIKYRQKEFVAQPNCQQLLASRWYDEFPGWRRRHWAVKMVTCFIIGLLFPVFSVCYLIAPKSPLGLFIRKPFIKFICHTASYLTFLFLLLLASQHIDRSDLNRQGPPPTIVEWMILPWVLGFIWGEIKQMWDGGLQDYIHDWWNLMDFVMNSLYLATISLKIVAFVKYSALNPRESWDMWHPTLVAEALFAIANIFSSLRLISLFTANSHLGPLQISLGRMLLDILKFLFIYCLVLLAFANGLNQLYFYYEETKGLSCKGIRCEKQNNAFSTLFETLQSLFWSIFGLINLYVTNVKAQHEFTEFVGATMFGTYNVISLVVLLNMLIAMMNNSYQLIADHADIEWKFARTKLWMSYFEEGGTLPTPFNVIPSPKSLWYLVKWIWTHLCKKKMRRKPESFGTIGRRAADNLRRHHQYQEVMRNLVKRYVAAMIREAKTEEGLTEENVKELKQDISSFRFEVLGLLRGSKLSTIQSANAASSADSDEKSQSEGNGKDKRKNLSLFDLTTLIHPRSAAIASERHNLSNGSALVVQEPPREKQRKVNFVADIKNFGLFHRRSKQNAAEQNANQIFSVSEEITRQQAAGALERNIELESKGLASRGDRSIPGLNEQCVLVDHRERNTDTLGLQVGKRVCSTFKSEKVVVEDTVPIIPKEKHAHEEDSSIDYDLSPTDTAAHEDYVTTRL

The test addresses Short transient receptor potential channel 4 (Mus musculus) (UniProt Q9QUQ5). Put plainly: inhibitors of mouse TRPC4 channel, confirmation, cell-based, Fluo4, HEK293 TRPC4beta/mu-opioid (AID 2636). As to conditions: DAMGO, Fluo4 calcium flux, at 10 µM; hits give high values. In outline: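 Test system: HEK293 stable line with TRPC4beta plus mu-opioid receptor; Probe or stimulus: DAMGO, mu-opioid agonist, submaximal dose then maximally activating dose; Timing: dye 45 min at room temperature, compound 110 s, submaximal DAMGO 110 s; Technique: kinetic fluorescence of Fluo4 calcium-sensitive dye, calcium influx; Replication: duplicates per compound.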
Background: Calcium flux is commonly read through the fluorescence of an indicator in the cells.
The term inhibition denotes how much of the control response was suppressed. On to `COc1cc(/C=C2\C(=N)N3N=C(S(C)(=O)=O)SC3=NC2=O)ccc1OC(=O)c1cccs1`, for which the inhibition is 86% (active).
Turning to `c1ccc(CN2CCN(c3nc4ccccc4s3)CC2)cc1`, the outcome was inactive.
With `COc1ccccc1N(C(=O)c1snc(C(N)=O)c1N)C(C(=O)NCc1ccccc1)c1ccc(O)cc1` (configuration not stated), the inhibition is 91% (active).
In the case of `Cc1ccc(SC(CC(=O)c2ccc(C(C)(C)C)cc2)C(=O)O)cc1` (configuration not stated), the outcome was inactive.
For `COc1ccc(C2CC(=O)c3cnc(N4CCN(Cc5ccccc5)CC4)nc3C2)cc1` (configuration not stated), the result was inactive.
Same read-out and setting: the value for `CC(=O)Nc1ccc(S(=O)(=O)N2CCN(CCCOc3cc(C)ccc3C)CC2)cc1` was “inactive”; that for `COc1cc(/C=C/C(=O)OCC(=O)Nc2c(C)n(C)n(-c3ccccc3)c2=O)ccc1OCC#N` was “inactive”; that for `Cc1cc2oc(C(=O)N(Cc3ccco3)C3CCS(=O)(=O)C3)cc(=O)c2cc1Cl` (configuration not stated) was “inactive”.
On the same count and under the same terms, the value for `CCOCCCn1cnc2c(c1=O)c1nc3ccccc3nc1n2-c1ccc(C)cc1` was “inactive”.
Still for that read-out and setting: the value for `O=C(c1ccccc1F)N1CCN(c2ccc([N+](=O)[O-])cc2-n2cccc2)CC1` was “inactive”.
For `CN(CC(=O)Nc1ccc(F)cc1)C(=O)COC(=O)c1ccccc1`, the result was inactive.
The same measure, in the same setting: the value for `O=C(NC1CC1)c1ccc2c(c1)N(Cc1ccc(Cl)cc1)CCS2` was “inactive”.
Regarding `O=C(Nc1ccc2c(c1)OCO2)c1cnn2cccnc12`, the result was inactive.
Still for that read-out and setting: the value for `CCc1nc2ccccc2n1Cc1ccccc1F` was “inactive”.
On the same count and under the same terms, the value for `CN(Cc1ccco1)C(=O)Cn1ncc2c([nH]c3ccccc32)c1=O` was “inactive”; that for `CN1CCN(NC(=O)Nc2cc(Cl)cc(Cl)c2)CC1` was “inactive”; that for `Cc1ccc2nc(C(=O)N3CCc4c([nH]c5ccccc45)C3c3ccccn3)cn2c1` (configuration not stated) was “inactive”.
